From publication PMC10848874 (Bioorganic & medicinal chemistry, 2023)
“Also recorded” adds a separate entry of the source.

Experiments:
[1] = tested on: PANC-1 cells; assay: Wound healing; type: cell-based, human; conditions: for Scratch gap closure: PANC-1 cells, 37 °C, 5% CO2; for PANC-1 cell migration in wound healing assay (in words): 0.5 and 1 μM
Outline: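 PANC-1 cells in DMEM with 10% heat-inactivated FBS and 30 μg/mL gentamicin were seeded at about 1 × 10⁵ cells per well in 6-well plates and grown to 70–80% confluency. Each well was scratched with a sterile pipette tip, then medium and detached cells were removed. Duplicate wells received 0.5 or 1 μM test compound or control (final DMSO ≤0.2%). Closure was imaged by automated microscopy (4X) for 48 h.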

[2] = tested on: purified bovine brain tubulin; assay: Inhibition of tubulin polymerization; type: biochemical; conditions: oxetane analogues compared with their ketone counterparts
Outline: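 Bovine brain tubulin at 1 mg/mL (10 μM) in 0.8 M monosodium glutamate (pH 6.6) with 4% (v/v) DMSO and varied test compound concentrations, preincubated 15 min at 30 °C without GTP. The mix was chilled to 0 °C, then GTP added (0.1 mM final), and warmed to 30 °C over about 30 s.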

Row | Compound | Scratch gap closure ([1]; 0.5 μM compound) | Scratch gap closure ([1]; 1 μM compound) | PANC-1 cell migration in wound healing assay (in words) [1] | Inhibition of tubulin polymerization (in words) [2]
1 | COc1cc(C2(c3c(-c4ccccc4)[nH]c4cc(Br)ccc34)COC2)cc(OC)c1OC [Compound 5c, 6-Bromo-2-phenyl-3-(3-(3,4,5-trimethoxyphenyl)oxetan-3-yl)-1H-indole] | gap is not completely closed after 40 h | gap remains open after 40 h | inhibited PANC-1 cell migration | at most weakly active as inhibitors of tubulin polymerization; also recorded: no significant tubulin assembly inhibition activity
2 | COc1cc(C2(c3c(-c4ccccc4)[nH]c4c(OC)cccc34)COC2)cc(OC)c1OC [Compound 5h, 7-Methoxy-2-phenyl-3-(3-(3,4,5-trimethoxyphenyl)oxetan-3-yl)-1H-indole] | gap is not closed after 48 h | gap remains open after 48 h | inhibited PANC-1 cell migration | at most weakly active as inhibitors of tubulin polymerization; also recorded: no significant tubulin assembly inhibition activity
3 | COc1cc(C2(c3c(-c4ccccc4)[nH]c4cc(Cl)ccc34)COC2)cc(OC)c1OC [Compound 5k, 6-Chloro-2-phenyl-3-(3-(3,4,5-trimethoxyphenyl)oxetan-3-yl)-1H-indole] | – | – | – | at most weakly active as inhibitors of tubulin polymerization; also recorded: no significant tubulin assembly inhibition activity
4 | COc1ccc2[nH]c(-c3ccccc3)c(C3(c4cc(OC)c(OC)c(OC)c4)COC3)c2c1 [Compound 5l, 5-Methoxy-2-phenyl-3-(3-(3,4,5-trimethoxyphenyl)oxetan-3-yl)-1H-indole] | – | – | – | at most weakly active as inhibitors of tubulin polymerization; also recorded: no significant tubulin assembly inhibition activity
5 | COc1ccc2c(C3(c4cc(OC)c(OC)c(OC)c4)COC3)c(-c3ccc(OC)c(O)c3)[nH]c2c1 [Compound 5m, 2-Methoxy-5-(6-methoxy-3-(3-(3,4,5-trimethoxyphenyl)oxetan-3-yl)-1H-indol-2-yl)phenol] | – | – | – | at most weakly active as inhibitors of tubulin polymerization; also recorded: no significant tubulin assembly inhibition activity
